Measurements as given in ChEMBL document CHEMBL4004869, “3-Phenylalkyl-2H-chromenes and -chromans as novel rhinovirus infection inhibitors” (Bioorg Med Chem, 2017).

How the values were obtained:
[1] = Cytotoxicity against human HeLa cells assessed as changes in morphology after 3 days by microscopic method; type: cell-based; conditions: read-out: MNCC
Summary of the method: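 HeLa cytotoxicity by XTT colorimetric assay plus microscopy after 3 days at 37 °C. MNCC is the highest concentration leaving morphology and viability of all cells unaffected. CC50 is the dose reducing viability by 50% of untreated controls. Two independent assays in triplicate.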

[2] = Cytotoxicity against human HeLa cells assessed as reduction in cell viability by XTT assay; type: cell-based
Summary of the method: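 HeLa cytotoxicity by XTT colorimetric assay plus microscopy after 3 days at 37 °C. MNCC is the highest concentration leaving morphology and viability of all cells unaffected. Two independent assays in triplicate.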

rhinovirus A1B = assay: Antiviral activity against HRV 1B infected in human HeLa cells after 72 hrs by plaque reduction assay; type: functional, cell-based
Summary of the method: (§1)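 Plaque reduction in HeLa monolayers infected with virus giving about 100 plaques per well. Compound tested dose-dependently starting from the maximum non-cytotoxic concentration, with ethanol stocks diluted in medium just before use. Where 50% is not reached, percent inhibition at MNCC is given. Two independent assays in triplicate, mean ± SD.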

rhinovirus B14 [3] = assay: Antiviral activity against HRV 14 infected in human HeLa cells after 72 hrs by plaque reduction assay; type: functional, cell-based
Summary of the method: as §1, with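 “use. IC50 is the dose cutting plaque number by 50%, read from log concentration versus percent plaque reduction.” for “use.”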

[4] = Selectivity index, ratio of CC50 for human HeLa cells to IC50 for HRV 1B infected in human HeLa cells
Summary of the method: (§2)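 Selectivity index is CC50 (XTT, HeLa) divided by IC50 from HeLa plaque reduction against the stated serotype.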

rhinovirus B14 [5] = assay: Antiviral activity against HRV 14 infected in human HeLa cells at MNCC after 72 hrs by plaque reduction assay relative to control; type: functional; parameters: scale not given: the % may be the effect or the level left
Summary of the method: as §1, with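 “use. IC50 is the dose cutting plaque number by 50%, read from log concentration versus percent plaque reduction.” for “use.”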

[6] = Selectivity index, ratio of CC50 for human HeLa cells to IC50 for HRV 14 infected in human HeLa cells; summary of the method: as §2
[7] = Rhinovirus A, HeLa, 72 h, read-out: IC50
[8] = Rhinovirus B, HeLa, 72 h, read-out: IC50

SMILES	MNTC at 72 h [1]	CC50 [2]	IC50 (rhinovirus A1B; hela)	IC50 (rhinovirus B14 [3]; hela)	Activity (rhinovirus A1B)	IC50 (rhinovirus A1B; [7])	Ratio CC50/IC50 [4]	Activity (rhinovirus B14 [3])	IC50 (rhinovirus B14 [3]; [8])	Activity (rhinovirus B14 [5])	Ratio CC50/IC50 [6]
C/C(=C\c1ccccc1)C1=Cc2ccccc2OC1	12.5 µM	25 µM	Not Active	Not Active							
c1ccc(CCCC2COc3ccccc3C2)cc1 (configuration not stated)	100 µM	200 µM			Dose-dependent effect	9590 nM	20.85	Dose-dependent effect	> 100 µM	37%	
C1=C(CCCCCc2ccccc2)COc2ccccc21	50 µM	100 µM			Dose-dependent effect	560 nM	178.57	Dose-dependent effect	> 50 µM	37%	
Clc1ccc(CCCC2COc3ccc(Cl)cc3C2)cc1 (configuration not stated)	100 µM	200 µM			Dose-dependent effect	560 nM	357.14	Dose-dependent effect	30 µM		6.67
c1ccc(CCC2COc3ccccc3C2)cc1 (configuration not stated)	3.12 µM	6.25 µM			Dose-dependent effect	490 nM	12.75	Dose-dependent effect	> 3.12 µM	16%	
c1ccc(CCCCCC2COc3ccccc3C2)cc1 (configuration not stated)	100 µM	200 µM			Dose-dependent effect	4740 nM	42.19	Dose-dependent effect	33 µM		6.05
Clc1ccc2c(c1)CC(CCCc1ccccc1)CO2 (configuration not stated)	100 µM	200 µM			Dose-dependent effect	1790 nM	111.73	Dose-dependent effect	25 µM		8
O=C(/C=C/C1=Cc2ccccc2OC1)c1ccccc1	25 µM	50 µM	Not Active								
C1=C(CCCc2ccccc2)COc2ccccc21	100 µM	200 µM			Dose-dependent effect	2370 nM	84.39	Dose-dependent effect	40.5 µM		4.94
C1=C(CCc2ccccc2)COc2ccccc21	25 µM	50 µM			Dose-dependent effect	480 nM	104.17	Dose-dependent effect	> 25 µM	26%	
C1=C(CCCCc2ccccc2)COc2ccccc21	50 µM	100 µM			Dose-dependent effect	540 nM	185.18	Dose-dependent effect	12.7 µM		7.87
c1ccc(CCCCC2COc3ccccc3C2)cc1 (configuration not stated)	50 µM	100 µM			Dose-dependent effect	710 nM	140.84	Dose-dependent effect	> 50 µM	25%	
